Rows were chosen to be rich in hits. Some 2.4% of all compounds tested hit in one or more screens of this group.
MT stabilize HCS – stabilizes microtubules in HeLa cells; HeLa tubulin immunostaining HCS, 24 h; share of cells brighter than vehicle mean+2SD; % tubulin-high responders, % at 10 µM; 0.83% of 200,000 active; AID 2205;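 active = plate Z-score above 3 for both tubulin-high and condensed-nucleus cell shares, with cell loss under 80%, at 10 µM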;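 note: anti alpha tubulin signal scored within the nucleus-defined area of each cell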
STAT3 blocker – STAT3 signaling inhibition; U3A cells, IL-6 STAT3-luciferase reporter, luminescence; host cell line lacks STAT1; inhibition, % at 5.5 µM; 0.89% of 190,000 active;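 active = inhibition above the mean inhibition across all screened compounds plus 3 SD, cut at about 44% in these data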;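 note: 0% = DMSO only wells and 100% = 100 µM nifuroxazide control wells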
STAT3 act – activators of IL-6 induced STAT3 signaling | 0.91% of 190,000 active | U3A cells, IL-6 STAT3-luciferase reporter, luminescence; 100% = signal with IL-6 EC80 alone | activation (% of control), % at 5.6 µM;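 active = activation above the screen-wide mean of compound activation plus 3 SD, cut at about 130% in these data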;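 note: 0% = background luminescence of wells with medium and substrate only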
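Material: STAT1-lacking human U3A cells, STAT3 luciferase reporter | Benchmarks: IL-6-only wells as 100% reference | Probe or stimulus: IL-6 (33 ng/mL) | Timing: Compound 1 h, then IL-6 6 h at 37 °C | Detection: Luminescence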
b-catenin transl – alters nuclear translocation of beta-catenin in HeLa cells; 0.3% of 190,000 active; immunofluorescence imaging; nuclear translocation activity, % at 5 µM; AID 1665;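 active = nuclear translocation activity above 50% at 5 µM, with a well cell count of 50 or more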;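 note: per-cell ratio of nuclear to cytoplasmic median beta-catenin stain intensity; plate controls were DMSO negative control for no effect and GSK-3 inhibitor IX positive control for full effect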
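Test system: HeLa cells, endogenous beta-catenin; Compound: single 5 µM dose plus 0.02–20 µM confirmation series; Times: compound exposure 24 h at 37°C; Signal: fluorescence imaging of beta-catenin antibody stain plus DAPI; Read-out: % activation, nuclear-to-cytoplasmic median beta-catenin signal ratio per cell.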
STAT1 inh – inhibitors of IFN-gamma induced STAT1 signaling | NIH 3T3 STAT1-luciferase reporter, luminescence | inhibition, % at 5.5 µM | 0.35% of 200,000 active | AID 920;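 active = inhibition above a set limit, the mean inhibition across all tested compounds plus 3 SD, cut at about 34% in these data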;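 note: 0% = IFN-gamma with DMSO and 100% = IFN-gamma with 300 µM nifuroxazide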
An asterisk follows results filed as active; / = no result given.

SMILES | MT stabilize HCS | STAT3 blocker | STAT3 act | b-catenin transl | STAT1 inh
O=C(NCc1ccco1)C1CC(c2ccccc2C(F)(F)F)=NO1 (stereo unspecified) | / | / | / | 3.9 | /
Cc1ccc(/C=N/NC(=O)c2csc3c2CCCC3)cc1 | 20.2* | 2.0 | 104.7 | 43.1 | -21.1
CCOC(=O)CSC1=C(C#N)C(c2ccccc2OC)CC(=O)N1 (stereo unspecified) | 21.5* | 5.0 | 99.9 | 1.4 | -5.5
Cc1cc(C)n(C(=O)c2cc(F)c(F)cc2C)n1 | 2.1 | -5.2 | 106.5 | 1.9 | -0.1
CCOc1ccccc1NC1=CC(=O)CC(c2ccccc2)C1 (stereo unspecified) | 24.7* | 5.5 | 104.0 | 0.7 | 1.7
COc1ccccc1CNC(=O)CSc1ccsc1[N+](=O)[O-] | 5.0 | -8.6 | 108.5 | 0.4 | -40.9
COc1ccc(C(=O)Nn2c(SCC(=O)NCC3CCCO3)nc3ccccc3c2=O)cc1 (stereo unspecified) | 2.3 | 77.1* | 34.1 | 0.7 | 46.7*
COC(=O)c1ccc(CO/N=C(\NC(C)=O)c2nonc2NC(C)=O)cc1 | 2.0 | -9.0 | 108.2 | 0.8 | 0.9
Cc1nc(NC(=O)c2ccccc2)sc1-c1csc(Nc2ccc(Cl)cc2)n1 | 3.7 | 27.5 | 85.7 | -3.2 | -9.7
CCOc1ccc(OCC)c(NC(=O)CN2CCN(c3cccc(C)c3)C(C)C2)c1 (stereo unspecified) | 43.4* | 5.1 | 98.7 | 0.5 | -2.1
Cc1ccc(C(=O)Nc2cc3ccccc3oc2=O)cc1 | 32.7* | 105.6* | 9.9 | 84.1* | 93.9*
O=C(OCc1nc2ccccc2s1)c1cccc(N2C(=O)CCC2=O)c1 | 2.6 | -14.4 | 116.3 | -1.4 | -3.4
COc1cccc(N/C(SC)=C(/C#N)C(=O)NCc2cccs2)c1 | 2.4 | -0.8 | 102.5 | -0.4 | -0.5
Oc1ccccc1-c1csc(-c2ccccc2)n1 | 3.2 | -77.2 | 169.5* | -0.1 | -38.0
COC(=O)c1cc(OC)c(OC)cc1NC(=O)C(C)c1ccc([N+](=O)[O-])cc1 (stereo unspecified) | 4.8 | 3.2 | 102.0 | -0.5 | -4.1
O=C(NC1CCCC1)c1cc(COc2ccc3ncccc3c2)on1 | / | / | / | -1.1 | /
CCOc1ccc(CCNC(=O)CCS(=O)(=O)c2ccc(OC)cc2)cc1OCC | 2.2 | -1.9 | 103.6 | / | 3.5
COc1cc(-c2c(C#N)c(N)nc3c2c(C)nn3-c2ccc(C)c(C)c2)cc(OC)c1OC | 4.1 | -34.1 | 135.2* | -0.1 | 5.8
C/C(=C\C(=S)Nc1ccccc1)Nc1ccc2ccccc2c1 | 1.9 | -21.1 | 121.8 | 2.2 | -6.3
CS(=O)(=O)N(CCC#N)Cc1ccco1 | 1.9 | 12.1 | 99.5 | 0.0 | -1.4
Cc1cc2cc(CNC(=S)NC3CCCCC3)ccc2n1C | 1.6 | 8.1 | 97.1 | -0.1 | -0.3
Cc1nc2ccc(NC(=O)CCS(=O)(=O)c3ccccc3)cc2s1 | 3.8 | -11.6 | 107.3 | -0.4 | -21.6
O=C(N/N=C/c1cn(-c2ccccc2)nc1-c1ccc(F)cc1)c1ccc2c(c1)OCO2 | 16.1* | 13.2 | 89.8 | 0.6 | 6.7
CC(=O)Oc1c(C)cc(Cl)cc1C(=O)Nc1ccc([N+](=O)[O-])cc1Cl | 3.6 | 45.7* | 62.9 | 4.0 | 3.1
CC1=C([N+](=O)[O-])C(c2ccccc2)C2=C(N1)c1ccccc1C2=O (stereo unspecified) | 9.9* | -7.9 | 103.9 | -2.4 | 6.1
SMILES | MT stabilize HCS | STAT3 blocker | STAT3 act | b-catenin transl | STAT1 inh
Cc1onc(-c2c(F)cccc2Cl)c1C(=O)OCC(=O)c1c[nH]c2ccccc12 | / | / | / | -0.4 | /
Cc1cccc(C=Nc2ccccc2C(N)=O)c1 | 36.7 | 9.4 | 92.3 | / | -2.6
Cc1ccccc1Nc1cccc2nonc12 | 1.2 | 5.5 | 93.7 | 2.6 | 2.7
O=C(NCc1cccs1)C1CC(=O)N(c2ccc(Cl)cc2)C1 (stereo unspecified) | 3.4 | -9.0 | 109.8 | 0.6 | -3.4
CCC(CC)c1nc(C#N)c(NCc2ccccc2)o1 | 15.3* | 13.1 | 89.8 | 4.3 | 6.7
O=C(/C(=C\c1ccccc1)c1nc2ccccc2[nH]1)c1ccc(Cl)cc1 | 22.2* | 0.9 | 104.1 | 0.9 | -24.1
O=C1c2ccccc2C(=O)N1CC1c2ccccc2CCN1C(=O)C1CCCCC1 (stereo unspecified) | 1.1 | -1.1 | 106.2 | / | 14.1
Cn1ccnc1C1CCCCN1C(=O)c1cc(COc2ccc(F)cc2F)on1 (stereo unspecified) | / | / | / | -0.6 | /
Cc1cc([N+](=O)[O-])cnc1NC(C)c1ccccc1 (stereo unspecified) | 2.2 | -17.7 | 115.1 | / | 1.0
CC1CN(c2ccc(Cl)cc2[N+](=O)[O-])CCN1S(C)(=O)=O (stereo unspecified) | 4.2 | 6.7 | 96.2 | 0.4 | -4.8
CCOC(=O)c1sc(=NC(=O)c2ccc(C)cc2)n(C)c1C | 4.0 | -46.1 | 145.1* | -2.1 | -41.8
CC(=O)CSc1ccc(-c2nc3cc(C)c(C)cc3[nH]2)cn1 | 2.5 | 103.1* | 13.8 | 0.0 | 85.4*
CC(=O)c1cn(CC(=O)Nc2c(C)cccc2C)c2ccccc12 | 5.0 | 30.0 | 77.2 | 0.8 | 30.3
Cc1ccc(C2CC(C(F)(F)F)n3nc(C(=O)NCc4c(C)nn(C)c4C)c(Cl)c3N2)cc1 (stereo unspecified) | 2.3 | 59.6* | 55.2 | -2.6 | 58.7*
Cc1cccc(NC(=O)COC(=O)Cc2c[nH]c3ccccc23)c1C | 2.4 | -15.7 | 111.3 | -0.2 | 3.4
Cc1ccc(NC(=O)c2cc3ccccc3oc2=O)cc1S(=O)(=O)N(C)C | 2.9 | 99.7* | 20.2 | -2.7 | 57.7*
O=C(Nc1nc2ccccc2[nH]1)c1cccs1 | 3.7 | 25.2 | 82.3 | -1.4 | -22.2
COc1cc(C2C(C#N)=C(C)NC3=C2C(=O)c2ccccc23)cc(OC)c1OC (stereo unspecified) | 16.5* | -18.4 | 119.7 | 5.0 | -11.3
NNc1nc2c(F)cccc2s1 | 4.3 | -55.5 | 152.1* | -1.3 | -51.4
NNC(=O)c1csc(Cc2c(Cl)sc3ccc(Cl)cc23)n1 | / | / | / | -0.5 | /
CC(=O)CCc1c(C)nc2ccc(C)cc2c1Cl | 3.0 | 8.3 | 94.1 | -2.8 | -26.5
CCOc1ccc(/C(C)=N/N2C(=O)C(CC(=O)Nc3ccc(OC)cc3[N+](=O)[O-])SC2=Nc2cccc(C)c2C)cc1 (stereo unspecified) | 2.9 | 1.2 | 106.9 | 3.4 | 2.3
COc1ccccc1NC(=O)N(Cc1ccco1)Cc1cc2cc(C)cc(C)c2[nH]c1=O | 26.0* | 3.3 | 97.8 | 32.8 | 15.7
O=C1CC(c2cccc(Br)c2)c2cc3c(cc2N1)CCC3 (stereo unspecified) | 28.1* | 20.2 | 87.5 | -0.1 | 17.3
Cc1cc(=O)oc2cc(OCC3CC(c4ccc(Br)cc4)=NO3)ccc12 (stereo unspecified) | 20.4* | 16.1 | 88.5 | 0.2 | -2.6
SMILES | MT stabilize HCS | STAT3 blocker | STAT3 act | b-catenin transl | STAT1 inh
CCCCS/C(=C(/C#N)C(N)=O)c1cc2c([nH]1)CCCC2 | 11.9* | 5.0 | 102.2 | 4.2 | -8.6
Cn1c(=O)cc(NCCc2ccccc2)[nH]c1=O | 26.3* | 0.8 | 104.6 | / | -0.1
COc1ccccc1NC(=S)N(Cc1ccco1)Cc1cc2cc(C)c(C)cc2[nH]c1=O | 7.5 | 16.7 | 92.2 | 63.5* | 8.5
COC(=O)c1ccc(-c2nc(-c3cccs3)no2)cc1 | 3.8 | 90.6* | 29.8 | / | 52.2*
O=C1c2ccccc2C(=O)N1CCOc1ccccc1 | 2.0 | -44.0 | 138.1* | / | -39.5
Cc1ccccc1C(=O)c1c[nH]c(C(=O)N2CCN(c3ccccc3F)CC2)c1 | 7.8 | 18.9 | 87.5 | -2.2 | -10.6
